PLC-gamma1 inh = inhibitors of human phospholipase C gamma1; P19174; purified PLC-gamma1, fluorogenic substrate, fluorescence; inhibition, % at 12.2 µM; 370,000 tested, 0.84% active
Arrestin-AP2 inh = human beta-arrestin and AP2 interaction inhibition. FITC-arrestin peptide / GST-AP2 beads, flow cytometry; AP2 beta2 appendage carries R879A mutation. inhibition, % at 10 µM. 340,000 tested, 0.31% active;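 active = inhibition above a set limit, near 3 SD of compounds lacking own fluorescence, cut at about 54% in these data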;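 also: plate controls were DMSO wells for no effect and 5 µM unlabelled arrestin peptide for full effect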
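Test system: GST-tagged AP2 beta2-adaptin appendage (R879A) on 4 µm glutathione beads; also added: fluorescein-tagged arrestin peptide at 50 nM final; timing: 12 min plus 1 h, RT; signal: flow cytometry, FL1 (488/535 nm); read-out: percent drop in bead-associated FITC signal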
PLCb3 inh = inhibitors of human phospholipase C beta3 | Q01970 | Purified PLC-beta3, fluorogenic substrate, fluorescence | inhibition, % at 12.2 µM | 370,000 tested, 0.18% active; in the data active = inhibition above about 11%;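 also: 0% = median of compound wells on plate and 100% = full blocker control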
NTR1 agonist = activates human neurotensin receptor 1; P30989; 330,000 tested, 0.17% active; activation, % at 20 µM; NTR1-U2OS beta-arrestin-GFP spot imaging, agonist mode;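 active = activation at or above 40% of the spot to cytoplasm intensity ratio, with at least 20 cells analyzed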;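 also: 0% = DMSO without peptide and 100% = 100 nM NTR1 peptide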
Target sequence (P30989 whole entry, looked up): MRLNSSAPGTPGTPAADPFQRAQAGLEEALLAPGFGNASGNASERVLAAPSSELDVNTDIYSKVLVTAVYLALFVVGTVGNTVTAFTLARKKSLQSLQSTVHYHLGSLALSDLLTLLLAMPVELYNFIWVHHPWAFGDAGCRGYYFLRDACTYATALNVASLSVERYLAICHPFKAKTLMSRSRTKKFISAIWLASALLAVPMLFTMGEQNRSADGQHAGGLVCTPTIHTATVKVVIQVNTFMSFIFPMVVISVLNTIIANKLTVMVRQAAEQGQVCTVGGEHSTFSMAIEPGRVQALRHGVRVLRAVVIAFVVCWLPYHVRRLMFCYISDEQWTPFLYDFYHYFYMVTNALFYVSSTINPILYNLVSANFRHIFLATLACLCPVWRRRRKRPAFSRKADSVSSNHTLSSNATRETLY
PLCgamma1 ctr = inhibits human PLC-gamma1 in PLC-beta3 counter-screen; shares compounds with PLC-gamma1 inh; purified PLC-gamma1, fluorogenic substrate, fluorescence; inhibition, % at 12.3 µM; 3,300 tested, 3.1% active
PLCb3 confirm = confirmation of human PLC-beta3 inhibitors; 3,300 tested, 1% active; AID 743261; shares compounds with PLC-gamma1 inh; purified PLC-beta3, fluorogenic substrate fluorescence; inhibition, % at 12.3 µM; in the data active = inhibition above about 11%
The depositor's hits bear a star; / = not tested or not shown; ! = a repeat was not active. This is a sample that favours compounds with a hit; in the whole collection about 1.3% have one here. Rule as the data show it, unless noted: active = inhibition above about 9.5%; inactive = the rest.

SMILES	PLC-gamma1 inh	Arrestin-AP2 inh	PLCb3 inh	NTR1 agonist	PLCgamma1 ctr	PLCb3 confirm
Cc1ccc2c(c1)N(CCC(=O)NC1CC1)C(=O)C(C)O2 (stereo not drawn)	6	28	12*	0	-3	-6
COc1cc(C(c2c(C)[nH][nH]c2=O)c2c(C)[nH][nH]c2=O)ccc1OCc1ccc([N+](=O)[O-])cc1	9	3	7	36	/	/
OC(CN1CCCCC1)CN1CCCCC1	11*	18	-95	1	-3	0
CCOC(=O)NC(=O)CSc1nc2ccc(OCC)cc2[nH]1	-4	27	-1	-1	/	/
COc1ccc(-c2nnc(SCC(=O)Nc3ccc(S(=O)(=O)Nc4nccs4)cc3)n2-c2ccc(OC)cc2)cc1	1	/	3	/	/	/
CCOC(=O)N1CCC(NS(=O)(=O)c2ccc3c(c2)CCN3C(C)=O)CC1	12*	2	6	-4	-7	-4
Cc1sc2nc(C3CC3)nc(NCCNS(=O)(=O)c3ccccc3)c2c1C	9.6*	3	6	7	-2	0
COC(=O)C[C@@H]1CC[C@@H]2[C@@H](COc3ccc(NC(=O)Nc4cccc(Cl)c4)cc3C(=O)N2C)O1	2	/	0	/	/	/
COCC(=O)N1CCN(C(=O)C(=O)c2cccc(C(F)(F)F)c2)CC1	6	/	2	/	/	/
CCCCn1cnc2c1c(=O)[nH]c(=O)n2CCCC	7	-8	11*	0	-4	7
COc1ccc(NS(=O)(=O)c2ccc(C(=O)NCC3(N4CCOCC4)CCCCC3)cc2)cc1	9	-8	3	1	/	/
Cc1ccc(NC(=O)/C(C#N)=C/c2ccsc2)c(C)c1	5	-2	11*	4	-7	-3
COc1cc(/C=C2\N=C(c3ccccc3)OC2=O)ccc1OCc1c(C)no[n+]1[O-]	3	21	8	-1	/	/
Cc1cc(NC(=O)CC2CCCC2)n(-c2nc3ccccc3[nH]2)n1	1	7	-2	13	/	/
Cc1ccc(C)c(SCC(=O)NCc2ccco2)c1	0	-5	12*	-6	-8	-6
O=C(NC(=S)N1CCc2ccccc21)c1ccccc1Br	11*	-3	5	-1	-3	4
O=C(CCc1ccccc1)N[C@H]1[C@H](OC(=O)c2ccc3ccccc3n2)CCC[C@@]12C(=O)N(Cc1ccccc1)c1ccccc12	2	/	-3	/	/	/
CC(C)CNC(=O)OCc1cn(Cc2ccc(F)cc2F)nn1	2	/	2	/	/	/
Cn1c(=O)[nH]c(=O)c2c1ncn2CCN1CCOCC1	5	1	11*	-1	-4	-4
Cc1ccc(S(=O)(=O)NC2=C(N3CCN(c4ccccc4F)CC3)C(=O)c3ccccc3C2=O)cc1	15*!	0	1	3	9.8*	8
CCOC(=O)N1CCC(NC(=O)CCN2C(=O)C3C4C=CC(C4)C3C2=O)CC1 (stereo not drawn)	10*	-3	5	0	8	2
CCn1ncc(C(=O)Nc2ccc(F)cc2)c1C	0	-12	-2	1	/	/
O=C(Nc1c(-c2ccc(F)cc2)nc2ncccn12)c1ccc(F)cc1	-274	/	-369	/	/	/
CN(C)c1ncnc2c1ncn2[C@H]1CN(CCN2CCOCC2)C[C@@H](CO)O1	11*	/	6	/	0	0
CCn1c(=O)n(CC(=O)N2CCN(c3ccc(F)cc3)CC2)c(=O)c2ccccc21	-3	/	-4	/	/	/
O=C(c1ccc(F)cc1)C1CCN(C(=S)Nc2ccccc2Cl)CC1	3	31	-8	-1	/	/
O=C(C[C@@H]1C/C=C\C[C@H](Cc2ccc(F)cc2)C(=O)OC[C@H]2CCCN2C1=O)NCCO	10*	4	3	-1	-8	-2
O=C(CSc1nnc(-c2ccncc2)n1-c1ccccc1)Nc1ccc2c(c1)OCCO2	0	/	-1	/	/	/
Cc1oc(C)c(C(N)=O)c1C(N)=O	7	23	11*	-1	-6	-3

Screens: PubChem BioAssay, several laboratories
